Results gathered from unrelated publications.
Each line is one published result; the experiments were not run side by side.
Target: Serine/threonine-protein kinase RIO2 (RIOK2, Homo sapiens, UniProt Q9BVS4)

SMILES	test	setting	remaining binding
O=C(c1ccc(Nc2ncc(Cl)c(-c3ccc(Cl)s3)n2)cc1)N1CCC(N2CCCC2)CC1	binding, competition with immobilised ligand	1 µM	49%
Cc1nc(N2CC[C@@H](O)C2)ncc1-c1cc(C(F)(F)F)cc2[nH]ncc12	binding, competition with immobilised ligand	1 µM	100%
N#Cc1ccccc1CSc1nnc2c(n1)[nH]c1ccccc12	binding, competition with immobilised ligand	10 µM	94%
O=C(NCCCN1CCOCC1)c1ccc(Nc2ncc(Cl)c(-c3ccc(Cl)s3)n2)cc1	binding, competition with immobilised ligand	1 µM	59%
C[C@@H]1CCN(c2nccc(-c3cnn4ncccc34)n2)C1	binding	1 µM	75%
C=CC(=O)N1CCC(C(=O)NCC(=O)N2CCN(c3nc(-c4cnc(N)nc4C(F)F)nc(N4CCOCC4)n3)CC2)CC1	binding, competition with immobilised ligand	1 µM	83%
CN(C)c1nccc(-c2cnn3ncccc23)n1	binding	1 µM	84%
O=C(Nc1ccc(Oc2ccc(F)cc2)cc1)N1CCc2ncccc2[C@H]1c1ccc(F)cc1	cell-free assay, competition with immobilised ligand	1 µM	94%
Nc1ncc2c(n1)-c1c([nH]c3ccc(C#CC4CC4)cc13)CCCC2	binding, competition with immobilised ligand	1 µM	77%
CC(=O)N1CCC(c2ccc(C(=O)NC3=NCCN3)cc2C(F)(F)F)CC1	cell-free assay, competition with immobilised ligand	1 µM	93%
Cc1cnc(Nc2ccc(C(=O)N3CCC(N4CCCC4)CC3)cc2)nc1-c1cc2ccccc2s1	binding, competition with immobilised ligand	1 µM	40%
CNC(=O)Nc1ccc2c(c1)[C@@]1(CC2)OC(=O)N(CC(=O)N(Cc2ccc(F)cc2)[C@@H](C)C(F)(F)F)C1=O	cell-free assay, competition with immobilised ligand	1 µM	83%
CN(C)c1ncc(F)c(-c2cnn3ncccc23)n1	binding	1 µM	78%
C[C@@H]1CN(c2ccc3ncc(-c4ccc5[nH]nc(C6CC6)c5c4)n3n2)C[C@H](C)O1	binding, competition with immobilised ligand	50 nM	76%
COc1cnc(Nc2cccc(S(N)(=O)=O)c2)nc1N1CCN(c2ccccc2)C(=O)C1	binding, competition with immobilised ligand	1 µM	100%
N[C@@H]1CCN(c2nccc(-c3cnn4ncccc34)n2)C1	binding	1 µM	37%
COc1cnc(Nc2cccc(S(N)(=O)=O)c2)nc1N1CCN(c2ccccc2)CC1	binding, competition with immobilised ligand	1 µM	83%
C[C@@H](c1ccc(-n2cnc3c(N)ncnc32)cc1)N1CCc2nn(C)c(Cc3ccccc3)c2C1=O	binding, competition with immobilised ligand	0.1 µM	97%
c1ccc(N2CCN(Cc3nc4ccccc4[nH]3)CC2)nc1	binding, competition with immobilised ligand	1 µM	100%
c1cncc(-c2cccc(Nc3nccc(NC4CCCCC4)n3)c2)c1	binding, competition with immobilised ligand	10 µM	37%
CN(C)C(=O)Cn1cc(-c2nc([C@@](C)(c3ccc(-c4cnc(N)nc4)cc3)C3CC3)no2)cn1	cell-free assay, competition with immobilised ligand	1 µM	87%
O=C(NCC1CCOCC1)c1n[nH]cc1NC(=O)c1c(F)cccc1F	binding, competition with immobilised ligand	1 µM	35%
CC1=C(C#N)C(c2ccc3c(c2)c(NC(=O)c2ccccc2C)nn3C)C(C#N)=C(C)N1	cell-free assay, competition with immobilised ligand	1 µM	65%
CN(CCCC(F)(F)F)c1nccc(-c2cnn3ncccc23)n1	binding	1 µM	100%
